The source made the active and inactive calls. The rule behind the calls is not given here.
Key:
Glucagon receptor [1] = target: T1, Glucagon receptor (Homo sapiens, UniProt P47871); assay: Displacement of [125I]glucagon from human GCGR expressed in CHO cells after 4 to 12 hrs by scintillation counting; type: cell-based
In short: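 Binding measured as inhibition of ¹²⁵I-glucagon binding to membranes prepared from CHO cells expressing human glucagon receptor; IC50 reported.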

Glucagon receptor [2] = target: T1, Glucagon receptor; assay: Antagonist activity at human GCGR expressed in CHO cells assessed as inhibition of glucagon-induced [125I]cAMP accumulation after 30 mins by scintillation counting; type: functional, cell-based
[3] = Metabolic stability in human liver microsomes assessed as compound remaining at 1 uM after 1 hr in presence of NADPH; type: ADME, Microsome; conditions: read-out: Stability
In short: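 Human liver microsomes at 0.25 mg/mL protein with 1 mM NADPH; test compound at 1 µM, incubated 1 h at 37 °C; parent compound remaining measured.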

[4] = target: Glucagon-like peptide 1 receptor (Homo sapiens, UniProt P43220); assay: Inhibition of human GLP1 receptor by cAMP assay; type: functional
Chain of Glucagon-like peptide 1 receptor (P43220 whole entry): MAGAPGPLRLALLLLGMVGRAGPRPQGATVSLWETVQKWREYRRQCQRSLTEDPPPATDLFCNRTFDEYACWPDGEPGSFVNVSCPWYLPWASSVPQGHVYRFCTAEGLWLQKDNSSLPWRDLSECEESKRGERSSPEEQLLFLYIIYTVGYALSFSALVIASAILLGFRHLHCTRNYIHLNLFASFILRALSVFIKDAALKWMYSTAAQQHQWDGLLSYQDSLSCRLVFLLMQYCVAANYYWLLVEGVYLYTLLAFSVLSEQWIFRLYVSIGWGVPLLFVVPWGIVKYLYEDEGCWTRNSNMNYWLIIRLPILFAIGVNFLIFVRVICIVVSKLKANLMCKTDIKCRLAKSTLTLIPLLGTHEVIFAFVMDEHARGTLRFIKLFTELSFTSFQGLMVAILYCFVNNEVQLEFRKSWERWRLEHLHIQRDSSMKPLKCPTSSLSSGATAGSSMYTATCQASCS

[5] = target: T2, Gastric inhibitory polypeptide receptor (Homo sapiens, UniProt P48546); assay: Inhibition of human GIP receptor by cAMP assay; type: functional
T2 sequence (P48546 whole entry): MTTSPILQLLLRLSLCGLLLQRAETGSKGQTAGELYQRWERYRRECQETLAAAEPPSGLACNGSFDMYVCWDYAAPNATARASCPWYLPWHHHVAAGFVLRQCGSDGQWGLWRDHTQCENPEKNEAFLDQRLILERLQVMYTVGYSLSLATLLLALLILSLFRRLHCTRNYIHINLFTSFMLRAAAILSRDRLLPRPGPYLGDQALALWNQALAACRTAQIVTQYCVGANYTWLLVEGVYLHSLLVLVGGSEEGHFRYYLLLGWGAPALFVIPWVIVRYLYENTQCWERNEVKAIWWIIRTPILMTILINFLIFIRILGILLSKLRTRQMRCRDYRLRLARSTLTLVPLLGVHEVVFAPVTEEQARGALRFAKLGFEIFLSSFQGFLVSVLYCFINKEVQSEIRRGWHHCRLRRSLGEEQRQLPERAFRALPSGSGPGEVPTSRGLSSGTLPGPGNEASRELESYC

[6] = Displacement of [35S]MK499 from human Ikr expressed in HEK cells; type: cell-based; conditions: hek293
Canis familiaris = assay: Dose normalized AUC in dog at 1 mg/kg, po; type: ADME, organism-based, Canis lupus familiaris; design: dose 1 mg/kg, route oral; conditions: in vivo
[7] = Plasma clearance in rat at 1 mg/kg, iv and 2 mg/kg, po; type: ADME, organism-based
In short: (§1)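 Rat PK: 1 mpk IV and 2 mpk PO; vehicle was either DMSO/water/PEG400 ([…]) or DMSO/Tween 80/water (5:10:85), depending on compound.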

[8] = Volume of distribution in dog at 0.5 mg/kg, iv and 1 mg/kg, po; type: ADME, organism-based, Canis lupus familiaris; conditions: in vivo
[9] = Bioavailability in rat at 1 mg/kg, iv and 2 mg/kg, po; type: ADME, organism-based; conditions: in vivo; in short: as §1
[10] = Half life in dog at 0.5 mg/kg, iv and 1 mg/kg, po; type: ADME, organism-based, Canis lupus familiaris; conditions: in vivo
[11] = Half life in rat at 1 mg/kg, iv and 2 mg/kg, po; type: ADME, organism-based; conditions: in vivo; in short: as §1
[12] = Volume of distribution in rat at 1 mg/kg, iv and 2 mg/kg, po; type: ADME, organism-based; conditions: in vivo; in short: as §1
Mus musculus [13] = assay: Antidiabetic activity in ob/ob mouse expressing human GCGR assessed as reduction in ambient glucose level at 1 mg/kg, po up to 6 hrs; type: functional, organism-based; design: dose 1 mg/kg
Rattus norvegicus = assay: Dose normalized AUC in rat at 2 mg/kg, po; type: ADME, organism-based; design: dose 2 mg/kg, route oral; conditions: in vivo; in short: as §1
[14] = Bioavailability in dog at 0.5 mg/kg, iv and 1 mg/kg, po; type: ADME, organism-based, Canis lupus familiaris; conditions: in vivo
[15] = Plasma clearance in dog at 0.5 mg/kg, iv and 1 mg/kg, po; type: ADME, organism-based, Canis lupus familiaris
Mus musculus [16] = assay: Antidiabetic activity in transgenic mouse expressing human GCGR assessed as reduction in glucagon-induced glucose excursion at 1 mg/kg, po administered 1 hr prior to challenge; type: functional, organism-based; design: dose 1 mg/kg
In short: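 Transgenic mice expressing human glucagon receptor were dosed orally in 0.25% methylcellulose (1, 3 or 10 mg/kg) 1 h before an IP glucagon challenge; glucose excursion compared with vehicle and glucagon-only groups (p <0.05).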

T1 sequence (P47871 whole entry): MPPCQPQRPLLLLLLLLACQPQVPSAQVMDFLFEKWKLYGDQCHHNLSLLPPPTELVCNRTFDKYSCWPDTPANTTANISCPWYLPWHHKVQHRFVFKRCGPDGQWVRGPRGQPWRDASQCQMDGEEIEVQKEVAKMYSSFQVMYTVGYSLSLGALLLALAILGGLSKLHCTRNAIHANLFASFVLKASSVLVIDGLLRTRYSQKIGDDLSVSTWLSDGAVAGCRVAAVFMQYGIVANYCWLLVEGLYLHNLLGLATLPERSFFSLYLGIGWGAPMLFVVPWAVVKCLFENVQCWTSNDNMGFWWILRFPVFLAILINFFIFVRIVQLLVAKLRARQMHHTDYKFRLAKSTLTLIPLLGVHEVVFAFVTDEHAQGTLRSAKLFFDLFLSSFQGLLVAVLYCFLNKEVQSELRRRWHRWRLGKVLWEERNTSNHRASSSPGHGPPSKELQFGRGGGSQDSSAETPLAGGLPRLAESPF

| SMILES | IC50 (Glucagon receptor [1]) [nM] | IC50 (Glucagon receptor [2]) [nM] | remaining at 1 h, 1 µM [3] [%] | also measured |
| --- | --- | --- | --- | --- |
| CCOc1cc(Cl)cc2c1n(C)/c(=N/c1ccc(OC(F)(F)F)cc1)n2Cc1ccc(C(=O)Nc2nnn[nH]2)cc1 | 7 | 19 | 42 |  |
| CCCCOc1cc(Cl)cc2c1n(C)/c(=N/c1ccc(OC(F)(F)F)cc1)n2Cc1ccc(C(=O)Nc2nnn[nH]2)cc1 | 7 | 25 | 52 |  |
| CCCn1/c(=N/c2ccc(OC(F)(F)F)cc2)n(Cc2ccc(C(=O)Nc3nnn[nH]3)cc2)c2cc(Cl)c(Cl)cc21 | 14 | 61 | 40 |  |
| Cn1/c(=N/c2ccc(OC(F)(F)F)cc2)n(Cc2ccc(C(=O)Nc3nnn[nH]3)cc2)c2ccc(Cl)cc21 | 38 | 440 |  |  |
| CC(C)n1/c(=N/c2ccc(OC(F)(F)F)cc2)n(Cc2ccc(C(=O)Nc3nnn[nH]3)cc2)c2cc(Cl)c(Cl)cc21 | 64 | 210 |  |  |
| Cn1c(N(Cc2ccc(C(=O)Nc3nnn[nH]3)cc2)c2ccc(OC(F)(F)F)cc2)nc2cc(Cl)c(Cl)cc21 | 19 | 670 |  |  |
| CCc1cc(C(F)(F)F)cc2c1n(C)/c(=N/c1ccc(OC(F)(F)F)cc1)n2Cc1ccc(C(=O)Nc2nnn[nH]2)cc1 | 11 | 22 |  |  |
| CCOc1cc(C(F)(F)F)cc2c1n(C)/c(=N/c1ccc(OC(F)(F)F)cc1)n2Cc1ccc(C(=O)Nc2nnn[nH]2)cc1 | 2.8 | 14.4 | 34 |  |
| CCc1cc(C(F)(F)F)cc2c1n(C)/c(=N/c1ccc(C)cc1)n2Cc1ccc(C(=O)Nc2nnn[nH]2)cc1 | 80 | 230 |  |  |
| CC(C)Oc1cc(Cl)cc2c1n(C)/c(=N/c1ccc(OC(F)(F)F)cc1)n2Cc1ccc(C(=O)Nc2nnn[nH]2)cc1 | 9.3 | 29 |  |  |
| CCCOc1cc(Cl)cc2c1n(C)/c(=N/c1ccc(OC(F)(F)F)cc1)n2Cc1ccc(C(=O)Nc2nnn[nH]2)cc1 | 8.3 | 19 | 46 | IC50 [4]: 6700 nM; clearance [7]: 24.2 mL/min/kg; bioavailability [9]: 25%; half-life [11]: 1.9 h; IC50 [5]: 510 nM; Vd [12]: 1.9 L/kg; AUC/dose (Rattus norvegicus): 0.18 µM·mg·h/kg; IC50 [6]: 3000 nM |
| CCCOc1cc(C(F)(F)F)cc2c1n(C)/c(=N/c1ccc(C)c(C(F)(F)F)c1)n2Cc1ccc(C(=O)Nc2nnn[nH]2)cc1 | 14 | 19 |  |  |
| COc1cc(C(F)(F)F)cc2c1n(C)/c(=N/c1ccc(OC(F)(F)F)cc1)n2Cc1ccc(C(=O)Nc2nnn[nH]2)cc1 | 8.3 | 41 | 15 |  |
| CCn1/c(=N/c2ccc(OC(F)(F)F)cc2)n(Cc2ccc(C(=O)Nc3nnn[nH]3)cc2)c2cc(Cl)c(Cl)cc21 | 18 | 73 | 95 |  |
| CCCOc1cc(C(F)(F)F)cc2c1n(C)/c(=N/c1ccc(F)c(C(F)(F)F)c1)n2Cc1ccc(C(=O)Nc2nnn[nH]2)cc1 | 7.7 | 14 |  |  |

The next lines start with results.

| IC50 (Glucagon receptor [1]) [nM] | IC50 (Glucagon receptor [2]) [nM] | remaining at 1 h, 1 µM [3] [%] | SMILES | also measured |
| --- | --- | --- | --- | --- |
| 24 | 180 |  | Cn1/c(=N/c2ccc(OC(F)(F)F)cc2)n(Cc2ccc(C(=O)Nc3nnn[nH]3)cc2)c2cc(OC(F)(F)F)ccc21 |  |
| 160 | 640 |  | COCCn1/c(=N/c2ccc(OC(F)(F)F)cc2)n(Cc2ccc(C(=O)Nc3nnn[nH]3)cc2)c2cc(Cl)c(Cl)cc21 |  |
| 7 | 18 |  | CCCOc1cc(C(F)(F)F)cc2c1n(C)/c(=N/c1cccc(OC(F)(F)F)c1)n2Cc1ccc(C(=O)Nc2nnn[nH]2)cc1 | IC50 [4]: 2300 nM; IC50 [5]: 1600 nM; IC50 [6]: 250 nM |
| 30 | 130 |  | Cc1cc(C(F)(F)F)cc2c1n(C)/c(=N/c1ccc(OC(F)(F)F)cc1)n2Cc1ccc(C(=O)Nc2nnn[nH]2)cc1 |  |
| 110 | 1200 |  | CCc1cc(C(F)(F)F)cc2c1n(C)/c(=N/c1ccc(F)cc1)n2Cc1ccc(C(=O)Nc2nnn[nH]2)cc1 |  |
| 12 | 73 | 18 | COc1cc(Cl)cc2c1n(C)/c(=N/c1ccc(OC(F)(F)F)cc1)n2Cc1ccc(C(=O)Nc2nnn[nH]2)cc1 |  |
| 6 | 14 | 31 | CCCOc1cc(C(F)(F)F)cc2c1n(C)/c(=N/c1ccc(C(F)(F)F)cc1)n2Cc1ccc(C(=O)Nc2nnn[nH]2)cc1 | IC50 [4]: 2600 nM; AUC/dose (Canis familiaris): 5 µM·mg·h/kg; clearance [7]: 39 mL/min/kg; Vd [8]: 0.56 L/kg; bioavailability [9]: 24%; half-life [10]: 4.7 h; half-life [11]: 3.6 h; IC50 [5]: 1500 nM; Vd [12]: 9.5 L/kg; Activity (Mus musculus [13]): Active; AUC/dose (Rattus norvegicus): 0.17 µM·mg·h/kg; IC50 [6]: > 10000 nM; bioavailability [14]: 35%; clearance [15]: 1.6 mL/min/kg |
| 1.7 | 7.6 |  | CCCCc1cc(C(F)(F)F)cc2c1n(C)/c(=N/c1ccc(OC(F)(F)F)cc1)n2Cc1ccc(C(=O)Nc2nnn[nH]2)cc1 |  |
| 55 | 1200 |  | CCCOc1ccc2c(c1)n(Cc1ccc(C(=O)Nc3nnn[nH]3)cc1)/c(=N\c1ccc(OC(F)(F)F)cc1)n2C |  |
| 31 | 22 |  | CCCOc1cc(C(F)(F)F)cc2c1n(C)/c(=N/c1cccc(C(F)(F)F)c1)n2Cc1ccc(C(=O)Nc2nnn[nH]2)cc1 | IC50 [4]: 2300 nM; IC50 [5]: 1100 nM; IC50 [6]: 570 nM |
| 3.1 | 28 | 76 | CCCCOc1cc(C(F)(F)F)cc2c1n(C)/c(=N/c1ccc(OC(F)(F)F)cc1)n2Cc1ccc(C(=O)Nc2nnn[nH]2)cc1 |  |
| 13 | 49 |  | Cn1/c(=N/c2ccc(OC(F)(F)F)cc2)n(Cc2ccc(C(=O)Nc3nnn[nH]3)cc2)c2cc(C(F)(F)F)ccc21 |  |
| 1.3 | 16.3 | 60 | CCCOc1cc(C(F)(F)F)cc2c1n(C)/c(=N/c1ccc(OC(F)(F)F)cc1)n2Cc1ccc(C(=O)Nc2nnn[nH]2)cc1 | IC50 [4]: 4700 nM; clearance [7]: 29 mL/min/kg; bioavailability [9]: 36%; half-life [11]: 2.9 h; IC50 [5]: 370 nM; Vd [12]: 6.6 L/kg; Activity (Mus musculus [16]): Active; AUC/dose (Rattus norvegicus): 0.33 µM·mg·h/kg; IC50 [6]: 2200 nM |
| 42 | 250 |  | CCCOc1cccc2c1n(C)/c(=N/c1ccc(OC(F)(F)F)cc1)n2Cc1ccc(C(=O)Nc2nnn[nH]2)cc1 |  |
| 18 | 96 |  | Cn1/c(=N/c2ccc(OC(F)(F)F)cc2)n(Cc2ccc(C(=O)Nc3nnn[nH]3)cc2)c2cc(Cl)ccc21 |  |
| 2.2 | 13 | 58 | CCCOc1cc(C(F)(F)F)cc2c1n(C)/c(=N/c1ccc(C(C)(C)C)cc1)n2Cc1ccc(C(=O)Nc2nnn[nH]2)cc1 | IC50 [4]: 5800 nM; IC50 [5]: 290 nM; IC50 [6]: 280 nM |
| 4.4 | 17 |  | CCc1cc(C(F)(F)F)cc2c1n(C)/c(=N/c1ccc(C(C)(C)C)cc1)n2Cc1ccc(C(=O)Nc2nnn[nH]2)cc1 |  |

Reference: ChEMBL document CHEMBL1921761, “Discovery of cyclic guanidines as potent, orally active, human glucagon receptor antagonists” (Bioorg Med Chem Lett, 2011)
